Bioassay records as filed in PubChem.
Only some compounds are listed: those with a hit (about 3.8% of all), similar ones and a draw of the others.
RAM network inh: yeast RAM network inhibition; inhibition, % at 50 µM; 190,000 compounds, 1.8% hits; S. cerevisiae dse1pr::URA3 reporter, 5-FOA growth OD615, 2 d; analog-sensitive cbk1-as2 kinase mutant strain;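 active = inhibition above a set limit, 3 SD over mean compound inhibition, cut at about 8.4% in these data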;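 also: 0% = DMSO-only wells with no growth and 100% = 10 µM 1-NA-PP1 full growth; inhibition rescues growth on 5-FOA so higher OD means more RAM inhibition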
INS promoter inh: TRM-6 insulin promoter activity inhibition | inhibition, % at 2 µM | AID 1273 | 130,000 compounds, 0.9% hits | TRM-6 cells, insulin promoter-eGFP reporter, imaging; reporter expression induced with tamoxifen;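 active = inhibition above the mean plus 3 SD, with well images judged a real hit on visual review, cut at about 60% in these data, passing the limit was not always enough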
NPY2 pot ag: human NPY-Y2 potentiation or agonism, primary screen. P49146. cells expressing NPY-Y2, potentiator/agonist read-out. activation, % at 3.6 µM. 220,000 compounds, 0.45% hits; in the data active = activation above about 27%;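 also: cells stimulated with NPY near EC25 plus isoproterenol at EC100; 0% = vehicle plus submaximal agonist and 100% = vehicle plus saturating agonist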
Target sequence (P49146 whole entry, looked up): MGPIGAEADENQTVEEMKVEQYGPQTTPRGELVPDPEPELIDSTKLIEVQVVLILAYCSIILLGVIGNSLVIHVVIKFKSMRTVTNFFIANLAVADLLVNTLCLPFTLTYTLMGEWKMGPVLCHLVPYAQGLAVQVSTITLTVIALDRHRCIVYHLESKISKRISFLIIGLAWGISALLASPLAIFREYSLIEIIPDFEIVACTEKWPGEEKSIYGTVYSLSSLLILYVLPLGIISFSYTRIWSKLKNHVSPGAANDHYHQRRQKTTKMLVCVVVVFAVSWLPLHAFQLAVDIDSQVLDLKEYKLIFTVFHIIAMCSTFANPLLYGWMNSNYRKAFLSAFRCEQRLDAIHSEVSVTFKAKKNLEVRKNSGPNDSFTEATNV
NPY1 pot ag: potentiators or agonists of human neuropeptide Y receptor Y1; P25929; NPY-Y1 expressing cells, potentiator/agonist activation; activation, % at 3.6 µM; 220,000 compounds, 0.37% hits; AID 1304; in the data active = activation above about 33%, passing the limit was not always enough;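 also: cells stimulated with NPY at EC10 then isoproterenol at EC100; 0% = low agonist plus stimulus and 100% = saturating agonist plus stimulus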
NPY Y1 blocker: NPY-Y1 (human) receptor antagonism | inhibition, % at 3.6 µM | 200,000 compounds, 1% hits | AID 1040 | HEK293-CNG Y1 cells, membrane potential fluorescence; NPY at EC95, then isoproterenol | P25929;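 active = inhibition above the campaign mean inhibition of all tested compounds plus 3 SD, cut at about 20% in these data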;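 also: 0% = DMSO wells given NPY plus isoproterenol and 100% = isoproterenol alone without NPY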
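Material: Y1- and CNG-channel-expressing HEK293 cells / Probe or stimulus: NPY 25 nM then isoproterenol 1 µM plus Ro 20-1724 25 µM / Doses: 3.6 µM single dose, DMSO 0.4% / Schedule: compound incubation 1 h at room temperature, readout 45 min post-stimulation / Signal: membrane potential fluorescence / Benchmarks: isoproterenol-only wells as full block versus NPY-plus-isoproterenol wells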
NPY Y2 blocker: blocks the human neuropeptide Y Y2 receptor. NPY-Y2 expressing cells, antagonist mode. inhibition, % at 2.7 µM. 140,000 compounds, 0.99% hits;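 also: 0% = vehicle with agonist challenge and 100% = reference antagonist with challenge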
NPY-Y1 ant conf: confirmation of human neuropeptide Y receptor Y1 antagonists. shares compounds with NPY Y1 blocker. HEK293-CNG NPY-Y1, membrane potential fluorescence, cAMP; NPY challenge against isoproterenol-raised cAMP. inhibition, % at 3.6 µM. 1,200 compounds, 21% hits; in the data active = inhibition above about 20%;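 also: 0% = vehicle with agonist plus stimulus and 100% = stimulus alone without agonist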
NPY2 antag ctr: counter-screen for NPY-Y1 antagonists: human NPY-Y2 antagonism; shares compounds with NPY Y1 blocker; inhibition, % at 3.6 µM; AID 1255; 1,200 compounds, 28% hits; HEK293 NPY-Y2 CNG membrane potential fluorescence; cells given NPY, then isoproterenol;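 also: 0% = DMSO with agonist challenge and 100% = reference antagonist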
An asterisk follows results filed as active; . = no result given. Rule as the data show it, unless noted: active = inhibition above about 17%; inactive = the rest.

SMILES	RAM network inh	INS promoter inh	NPY2 pot ag	NPY1 pot ag	NPY Y1 blocker	NPY Y2 blocker	NPY-Y1 ant conf	NPY2 antag ctr
O=C1ON=C(c2ccccc2)/C1=C/c1ccco1	-2	.	0	3	-2	.	.	.
CC(C)(C)c1cc(NCCCn2ccnc2)n2ncc(-c3ccc(Cl)cc3)c2n1	-1	-8	19	33	-4	-4	.	.
COc1ccc(CCn2c(SCCN3CCCCC3)nc3ccccc3c2=O)cc1OC	1	.	-27	-27	38*	.	16	18*
CCCCNCC(O)(c1ccc(Cl)cc1)c1ccc(Cl)cc1	-1	.	-18	-11	26*	.	19	17*
COc1cc(C=O)ccc1OCCOCCOc1ccccc1Cl	1	.	2	-7	21*	2	3	4
CCOc1ccc(NC(C(=O)Nc2cccc(C(C)=O)c2)c2ccccc2)cc1 (stereo not given)	5	-54	10	0	-1	1	.	.
CC(C)CN(CC(C)C)C(=O)c1cccc(S(=O)(=O)N2CCc3ccccc32)c1	8	.	-3	-5	29*	.	5	6
O=C(c1ccc(C(F)(F)F)cc1)C1CCCN(Cc2cccn2-c2ncccn2)C1 (stereo not given)	0	7	-29	-21	23*	.	16	18*
N=c1c(C(=O)NCc2ccc(F)cc2)cc2c(=O)n3ccccc3nc2n1Cc1ccco1	0	-38	6	8	3	16	.	.
Clc1ccc(-c2csc(=Nc3cccnc3)n2CCCn2ccnc2)cc1Cl	0	47	-4	-54	29*	16	19	14
Cc1ccccc1OCc1nc2ccccc2c(=O)n1NC(=O)c1ccco1	4	7	-21	-26	20*	4	8	9
O=C(O)CC(CC(=O)O)(C(=O)O)c1ccccc1	.	.	16	6	.	.	.	.
Cc1ccc(N=Cc2c(O)n(-c3cc(Cl)ccc3N3CCOCC3)c(=O)c3ccccc23)cc1C	5	-49	-34	-80	22*	6	15	27*
O=S(=O)([N-]c1nc2ccccc2nc1-[n+]1ccccc1)c1ccc(F)cc1	0	.	-3	-8	1	.	.	.
O=C(OCn1ncc(Br)c(Br)c1=O)c1c(F)cccc1F	-1	-257	-13	-13	1	0	.	.
COc1ccc(Cn2nnnc2C(c2ccccc2)N2CCN(C3CCCC3)CC2)cc1 (stereo not given)	0	.	9	6	9	10	.	.
c1ccc(C2=NN(c3ccccc3)CC2)cc1	.	.	-11	-7	.	.	.	.
O=C(O)CCSc1nc2ccccc2s1	0	5	-30	-36	27*	10	8	6
Cc1oc(-c2ccc(F)cc2)nc1CN(Cc1ccccn1)CC1CCCO1 (stereo not given)	1	.	-4	5	6	.	.	.
COc1cccc(NC(=O)COC(=O)c2c3c(nc4ccccc24)CCC(C)C3)c1 (stereo not given)	0	-8	12	-3	31*	16	3	4
Cc1nc(NCCc2ccccc2F)c(C#N)c(C)c1[N+](=O)[O-]	6	-23	-6	-15	29*	6	8	3
CCCC1C(=O)N(Cc2ccccc2)C(=O)CC1C (stereo not given)	.	.	-12	-1	.	.	.	.
O=C(CCCCn1c(=O)[nH]c2ccccc2c1=O)N1CCN(c2cccc(C(F)(F)F)c2)CC1	2	.	4	-56	21*	2	3	3
O=C(O/N=C1\CCCCC1c1ccc([N+](=O)[O-])cc1[N+](=O)[O-])c1c(F)cccc1F (stereo not given)	1	0	2	3	0	3	.	.
CCOc1nc(-c2ccc(Cl)cc2Cl)ccc1C#N	7	30	-13	-19	36*	13	16	11
Clc1ccc(-n2nnnc2-c2cnc(-c3ccncc3)nc2-c2cccs2)cc1	1	-383	-30	-58	34*	15	14	18*
